The Tmax is the time at which the peak concentration occurs. In general, Cmax refers to the peak of the concentration-time curve. The AUC(0-t) is exposure summed from dosing to a finite time, without extrapolation to infinity. Lower therefore signals low exposure. By half-life is commonly meant the time needed for the level to fall by half in the phase considered. A low value points to rapid decline. By inhibition is commonly meant the percentage by which the read-out fell short of the control. Low values mean little suppression, high ones strong suppression. As a reminder, the IC50 is the concentration that inhibits the measured activity by half. The term EC50 denotes the midpoint of the concentration-response curve. As a reminder, the TD50 is the dose at which the toxic effect under study appears in half of the subjects.

A value given as a limit tells only on which side of the number the result lay.

The nature of series [1]: Tmax in Sprague-Dawley rat at 6 mg/kg, po measured upto 24 hrs by LC-MS/MS method. Conditions: in vivo. It counts as ADME, organism-based. In outline: (§1)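 Male SD rats (180–220 g) dosed orally at 2, 6 and 20 mg/kg, handled like the mice: fasting, 5% DMSO/5% Tween 80/saline vehicle, acetonitrile extraction, LC-MS/MS of plasma. In a separate set at 6 mg/kg p.o., blood and brain were sampled together.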

Series [2] can be described thus: Tmax in Sprague-Dawley rat brain at 6 mg/kg, po measured upto 24 hrs by LC-MS/MS method. It counts as ADME, organism-based. In outline: as §1
Series [3] is described as follows: Cmax in Sprague-Dawley rat brain at 6 mg/kg, po measured upto 24 hrs by LC-MS/MS method. It counts as ADME, organism-based. Set-up: time < 24 hrs, dose 6 mg/kg, route po. In outline:
(§2)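 Male SD rats (180−220 g) given single oral doses of 2, 6 and 20 mg/kg; handled as in the mouse PK study (fasted 12 h before and 2 h after dosing, 5% DMSO/5% Tween 80/90% saline formulation). In a separate 6 mg/kg p.o. set, blood and brain were sampled together. Plasma and brain levels by LC−MS/MS.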

Series [4] is described as follows: Cmax in Sprague-Dawley rat blood at 6 mg/kg, po measured upto 24 hrs by LC-MS/MS method. The class given is ADME, organism-based. Set-up: time < 24 hrs, dose 6 mg/kg, route po. An outline of the steps: as §2
Series [5] in a line: AUC(0 to t) in Sprague-Dawley rat at 20 mg/kg, po measured upto 24 hrs by LC-MS/MS method. The following applies: in vivo. It counts as ADME, organism-based. Also on record: dose 20 mg/kg, time < 24 hrs, route po. In outline: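 Male SD rats (180−220 g) dosed orally at 2, 6 or 20 mg/kg in escalating fashion, handled as in the mouse study: 12 h fast, acetonitrile extraction of plasma, LC−MS/MS quantification. AUC0−t by trapezoidal method to the last measurable concentration.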

A short description of series [6]: Half life in Sprague-Dawley rat at 2 mg/kg, po measured upto 24 hrs by LC-MS/MS method. It counts as ADME, organism-based. The following applies: in vivo. An outline of the steps:
as §2

Series [7] in a line: Metabolic stability in mouse liver microsomes assessed as intrinsic clearance. The class given is ADME, Microsome. Conditions: read-out: CLH. (In general: Liver microsomes are vesicles of endoplasmic reticulum, rich in cytochrome P450 enzymes.)
Another series deals with CYP2C9 (Homo sapiens, UniProt P11712). Put plainly: Inhibition of human liver microsome CYP2C9 at 0.10 to 50 uM preincubated with NADPH for 0.5 hrs followed by substrate addition by LC-MS/MS method relative to control. It counts as ADME. The following applies: liver microsomes, dose 0.1-50 µM.
Sequence of CYP2C9 (P11712 whole entry): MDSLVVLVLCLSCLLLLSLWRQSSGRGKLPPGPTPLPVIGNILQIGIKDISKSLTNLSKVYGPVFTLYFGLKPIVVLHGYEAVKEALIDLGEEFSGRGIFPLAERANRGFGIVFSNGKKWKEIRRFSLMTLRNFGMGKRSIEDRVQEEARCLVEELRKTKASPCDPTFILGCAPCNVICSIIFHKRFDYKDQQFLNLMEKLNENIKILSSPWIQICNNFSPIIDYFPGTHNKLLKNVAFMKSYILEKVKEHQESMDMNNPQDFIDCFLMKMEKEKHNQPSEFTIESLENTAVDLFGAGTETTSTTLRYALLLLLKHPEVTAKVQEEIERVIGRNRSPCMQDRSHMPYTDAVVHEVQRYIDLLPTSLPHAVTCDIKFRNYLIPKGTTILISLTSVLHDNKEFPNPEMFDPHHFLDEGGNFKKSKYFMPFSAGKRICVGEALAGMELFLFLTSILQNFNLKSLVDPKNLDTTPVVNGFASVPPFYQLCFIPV
The target in another series is CYP2D6 (Homo sapiens, UniProt P10635). Put plainly: Inhibition of human liver microsome CYP2D6 at 0.10 to 50 uM preincubated with NADPH for 0.5 hrs followed by substrate addition by LC-MS/MS method relative to control. It counts as ADME. Conditions: liver microsomes, dose 0.1-50 µM.
Sequence of CYP2D6 (P10635 whole entry): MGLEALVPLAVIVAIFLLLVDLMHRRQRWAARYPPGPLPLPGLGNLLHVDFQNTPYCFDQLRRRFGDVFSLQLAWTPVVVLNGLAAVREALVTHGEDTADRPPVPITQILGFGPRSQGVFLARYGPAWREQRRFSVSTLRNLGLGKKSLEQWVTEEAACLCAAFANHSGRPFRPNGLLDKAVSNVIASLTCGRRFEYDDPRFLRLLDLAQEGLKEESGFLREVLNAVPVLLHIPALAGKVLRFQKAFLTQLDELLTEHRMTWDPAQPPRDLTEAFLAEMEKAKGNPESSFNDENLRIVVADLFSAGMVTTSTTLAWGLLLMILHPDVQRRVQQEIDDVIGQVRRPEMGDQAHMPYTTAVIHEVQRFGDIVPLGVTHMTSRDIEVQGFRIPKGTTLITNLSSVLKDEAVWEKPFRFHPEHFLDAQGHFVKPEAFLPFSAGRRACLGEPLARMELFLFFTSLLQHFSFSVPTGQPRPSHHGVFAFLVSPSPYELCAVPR
In another series the target is CYP3A4 (Homo sapiens, UniProt P08684). Put plainly: Ratio of IC50 for human liver microsome CYP3A4 using midazolam as substrate in absence of NADPH to IC50 for human liver microsome CYP3A4 using midazolam as substrate in presence of NADPH. The following applies: liver microsomes, probe midazolam, read-out: Ratio IC50. In outline: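 Human liver microsomes preincubated 0.5 h with 0.10−50 μM compound, with or without NADPH, then CYP-specific probe substrates added (CYP3A4 with midazolam 1′-hydroxylation and with testosterone 6β-hydroxylation). Metabolites quantified by LC−MS/MS; % activity remaining computed against no-compound control. IC50 fitted by Probit model; ratio = IC50(−NADPH)/IC50(+NADPH).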
Sequence of CYP3A4 (P08684 whole entry): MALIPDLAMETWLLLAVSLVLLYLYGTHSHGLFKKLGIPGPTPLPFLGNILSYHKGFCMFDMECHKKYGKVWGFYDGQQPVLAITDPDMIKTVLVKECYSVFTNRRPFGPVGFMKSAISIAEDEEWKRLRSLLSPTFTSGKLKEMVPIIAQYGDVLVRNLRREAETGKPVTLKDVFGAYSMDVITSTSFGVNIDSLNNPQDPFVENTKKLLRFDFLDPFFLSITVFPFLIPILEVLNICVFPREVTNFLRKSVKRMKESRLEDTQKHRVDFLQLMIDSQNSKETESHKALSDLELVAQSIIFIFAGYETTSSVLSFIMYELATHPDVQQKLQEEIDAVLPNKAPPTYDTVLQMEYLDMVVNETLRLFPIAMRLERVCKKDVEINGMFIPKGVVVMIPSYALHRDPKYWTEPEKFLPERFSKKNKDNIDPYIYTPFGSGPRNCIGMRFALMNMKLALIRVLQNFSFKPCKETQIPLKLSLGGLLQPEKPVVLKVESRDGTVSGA

A further series addresses Cytochrome P450 1A2 (Homo sapiens, UniProt P05177). Put plainly: Time dependent inhibition of human liver microsome CYP1A2 preincubated for 0.5 hrs in presence of NADPH followed by substrate addition by LC-MS/MS method. The class given is ADME, microsomes. An outline of the steps:
(§3)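 Human liver microsomes preincubated 0.5 h with 0.10–50 μM test compound, with or without NADPH, then CYP-specific probe substrate added and incubation continued. Metabolite measured by LC-MS/MS; % activity remaining relative to no-compound control; IC50 fitted by Probit model. For CYP3A4, midazolam 1′-hydroxylation and testosterone 6β-hydroxylation were read separately.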

The target in the next series is Cytochrome P450 2C8 (Homo sapiens, UniProt P10632). The experiment in a line: Time dependent inhibition of human liver microsome CYP2C8 preincubated for 0.5 hrs in presence of NADPH followed by substrate addition by LC-MS/MS method. The class given is ADME, microsomes. In outline: as §3
Sequence of Cytochrome P450 2C8 (P10632 whole entry): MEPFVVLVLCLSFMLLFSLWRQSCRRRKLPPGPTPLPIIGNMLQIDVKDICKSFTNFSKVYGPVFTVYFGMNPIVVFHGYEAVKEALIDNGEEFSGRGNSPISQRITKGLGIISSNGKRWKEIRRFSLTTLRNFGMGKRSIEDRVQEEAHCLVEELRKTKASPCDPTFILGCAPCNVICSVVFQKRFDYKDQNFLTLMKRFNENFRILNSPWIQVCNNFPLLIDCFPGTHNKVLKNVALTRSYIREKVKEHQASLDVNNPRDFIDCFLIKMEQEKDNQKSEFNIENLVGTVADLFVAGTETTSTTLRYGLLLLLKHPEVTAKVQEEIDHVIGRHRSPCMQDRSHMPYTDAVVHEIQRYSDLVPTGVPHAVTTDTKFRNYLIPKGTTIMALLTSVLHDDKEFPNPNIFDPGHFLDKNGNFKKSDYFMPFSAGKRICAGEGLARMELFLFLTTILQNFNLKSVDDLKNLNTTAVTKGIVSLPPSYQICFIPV
For the next series, the target named is CYP2B6 (Homo sapiens, UniProt P20813). Put plainly: Ratio of IC50 for human liver microsome CYP2B6 in absence of NADPH to IC50 for human liver microsome CYP2B6 in presence of NADPH. Conditions: liver microsomes, read-out: Ratio IC50.
Sequence of CYP2B6 (P20813 whole entry): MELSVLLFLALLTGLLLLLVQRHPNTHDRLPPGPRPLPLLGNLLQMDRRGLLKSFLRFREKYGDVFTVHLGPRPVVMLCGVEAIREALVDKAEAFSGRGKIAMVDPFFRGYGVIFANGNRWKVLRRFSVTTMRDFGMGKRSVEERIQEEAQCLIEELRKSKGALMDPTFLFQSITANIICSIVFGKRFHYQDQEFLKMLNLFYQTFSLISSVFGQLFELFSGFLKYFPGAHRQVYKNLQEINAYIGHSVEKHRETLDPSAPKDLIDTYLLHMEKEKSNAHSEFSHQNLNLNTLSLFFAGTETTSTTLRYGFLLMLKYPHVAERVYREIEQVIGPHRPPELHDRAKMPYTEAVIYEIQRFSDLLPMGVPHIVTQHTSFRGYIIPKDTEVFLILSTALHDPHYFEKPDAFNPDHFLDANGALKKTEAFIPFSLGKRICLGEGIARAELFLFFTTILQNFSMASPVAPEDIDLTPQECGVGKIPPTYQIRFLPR
For series [8], the system named is Mus musculus. The experiment in a line: Anticonvulsant activity in MES induced Kunming mouse model of seizure at 5 mg/kg, po after 1 hr. It counts as functional. An outline of the steps: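 MES test in male KM mice. Compounds freshly suspended in 0.5% CMC-Na and given by gavage at 20 mL/kg; 160 V stimulus through ear clips. Protection scored as absence of hindlimb tonic extension; time course at 0.25, 0.5, 1 and 2 h, otherwise tested at 1 h. ED50 from dose−response by nonlinear regression; Fisher's exact test versus vehicle.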

The nature of series [9]: Drug concentration in Kunming mouse plasma at 5 mg/kg. The class given is ADME, organism-based. Conditions: in vivo. In outline: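 Male KM mice (18−24 g) fasted 12 h before and 2 h after dosing, given 5 mg/kg orally in 5% DMSO/5% Tween 80/90% normal saline (n = 3 per time point). Aortic blood taken at 0.25–24 h and whole brain collected. Acetonitrile extraction with internal standard, then LC−MS/MS. Bioavailability calculated against the 2 mg/kg i.v. arm.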

For the next series, the system named is Brain. Put plainly: Anticonvulsant activity in MES induced Kunming mouse model of seizure assessed as EC50 in brain. It counts as functional, tissue-based.
Series [10] in a line: Neurotoxicity in Kunming mouse assessed as motor impairment rate at 150 mg/kg, po after 1 hr by rotarod test. The class given is toxicity, organism-based. The following applies: in vivo. In outline: (§4)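 Male KM mice dosed intragastrically with compound freshly suspended in 0.5% CMC-Na. Rotarod performance scored 1 h after dosing as the fraction of animals showing motor impairment. Fisher's exact test versus vehicle; TD50 from nonlinear dose−response fit.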
A general note: The rotarod test checks motor coordination on a turning rod.

The nature of series [11]: Neurotoxicity in Kunming mouse assessed as motor impairment rate at 200 mg/kg, po after 1 hr by rotarod test. It counts as toxicity, organism-based. The following applies: in vivo. In outline: as §4
Series [12] in a line: Ratio of TD50 for Kunming mouse to ED50 for anticonvulsant activity in Kunming mouse. The class given is toxicity. The following applies: read-out: Ratio TD50/ED50. An outline of the steps: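 KM mice given compound orally as a fresh 0.5% CMC-Na suspension (20 mL/kg), tested 1 h later. ED50 from the MES test (protection from hindlimb tonic extension; ear-clip stimulus 160 V). TD50 from the rotarod test as motor impairment. Both from dose–response nonlinear regression with 95% CI.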

The subject of series [13] is Mus musculus. Put plainly: Anticonvulsant activity in pentylenetetrazol induced Kunming mouse model of seizure at 30 mg/kg, po after 1 hr. It counts as functional. In outline:
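sc-PTZ test in male KM mice. Compound suspended in 0.5% CMC-Na and given orally 1 h before PTZ (freshly dissolved in normal saline, 100 mg/kg). Protection against clonic seizures scored; ED50 by nonlinear regression.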

A short description of series [14]: Neurotoxicity in po dosed Kunming mouse assessed as motor impairment after 1 hr by rotarod test. The class given is toxicity, organism-based. The following applies: in vivo. In outline:
as §4

Sequence of Cytochrome P450 1A2 (P05177 whole entry): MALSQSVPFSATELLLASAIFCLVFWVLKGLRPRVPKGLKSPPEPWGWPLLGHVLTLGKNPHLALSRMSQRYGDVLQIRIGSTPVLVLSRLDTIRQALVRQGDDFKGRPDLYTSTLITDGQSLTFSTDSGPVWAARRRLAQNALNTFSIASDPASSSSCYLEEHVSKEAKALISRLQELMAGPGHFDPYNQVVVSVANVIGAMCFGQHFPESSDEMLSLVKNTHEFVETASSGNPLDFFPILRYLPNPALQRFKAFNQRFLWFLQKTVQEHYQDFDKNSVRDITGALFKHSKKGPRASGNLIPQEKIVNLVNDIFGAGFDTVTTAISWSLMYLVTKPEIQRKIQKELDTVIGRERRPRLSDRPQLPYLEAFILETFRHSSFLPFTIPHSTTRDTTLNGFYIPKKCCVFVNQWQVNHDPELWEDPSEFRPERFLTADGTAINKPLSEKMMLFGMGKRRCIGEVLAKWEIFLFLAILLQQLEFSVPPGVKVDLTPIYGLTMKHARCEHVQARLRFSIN

`C#CCN(Cc1ccc(F)cc1)c1cc(C)c(NC(=O)OC)c(C)c1`: the time to peak (Tmax) in series [1] was found to be 40.2 min; in [2] it was 15 min. In addition, the Cmax in series [3] was determined as 578 ng/mL; in [4] it was 162 ng/mL. Besides, the AUC(0-t) at 24 h in series [5] turned out to be 1920 ng·h/mL. The compound further gave a half-life in series [6] of 103 min. For the same compound, the CLint scaled in series [7] came out at 438 mL/min/kg. Further, the inhibition at 0.5 h, up to 50 µM against CYP2C9 and against CYP2D6 was less than 25% in each case. The results for the IC50 shift on CYP3A4 and on CYP2B6 were less than 1.5 and more than 1.5, respectively. The IC50 on Cytochrome P450 1A2 was 2530 nM; at Cytochrome P450 2C8 it was 35200 nM. The Activity is recorded as 100% in the series on Mus musculus [8], 87.5% in series [10] and 100% in series [11]. Besides, the concentration in [9] came to 110 nM. In the series with Brain, the EC50 was 70 nM. Also, in [12], the selectivity ratio was 43.2.

As to `CCOC(=O)Nc1ccc(NCc2ccc(F)cc2)cc1N` [EZOGABINE], the Activity is 50% in the series on Mus musculus [13] and “Dde” in series [14] (po, 1 h, DDE = dose-dependent effect). Besides, in [14] (Kunming), the TD50 at 1 h came out at 188 mg/kg.

(Values after ChEMBL document CHEMBL5149984, “Discovery of HN37 as a Potent and Chemically Stable Antiepileptic Drug Candidate” (J Med Chem, 2021).)
